Test [1] addresses Sodium channel protein type 5 subunit alpha (Homo sapiens, UniProt Q14524). In words: Inhibition of human Nav1.5 expressed in HEK293 cells assessed as inward peak current by ion-works quattro patch clamp electrophysiology method. It counts as cell-based. Put shortly:
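Stable HEK293 line expressing human NaV1.5, recorded by population patch clamp on the IonWorks Quattro.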

Test [2] has as its target Sodium channel protein type 9 subunit alpha (Homo sapiens, UniProt Q15858). In words: Inhibition of human Nav1.7 expressed in HEK293 cells assessed as inward peak current by ion-works quattro patch clamp electrophysiology method. It counts as cell-based.

The record followed here is ChEMBL document CHEMBL3797186, “Single Residue Substitutions That Confer Voltage-Gated Sodium Ion Channel Subtype Selectivity in the NaV1.7 Inhibitory Peptide GpTx-1” (J Med Chem, 2016).

The structures appear in SMILES notation. Positions of bridges follow the written chain, without caps; N, C: chain ends. Non-standard residues stand in square brackets, D forms with d. Residues, ends and D or L forms follow the SMILES beside them. 1Nal = N[C@@H](Cc1cccc2ccccc12)C(=O)O Some results are limits rather than exact numbers.

Chain of Sodium channel protein type 5 subunit alpha (Q14524 whole entry): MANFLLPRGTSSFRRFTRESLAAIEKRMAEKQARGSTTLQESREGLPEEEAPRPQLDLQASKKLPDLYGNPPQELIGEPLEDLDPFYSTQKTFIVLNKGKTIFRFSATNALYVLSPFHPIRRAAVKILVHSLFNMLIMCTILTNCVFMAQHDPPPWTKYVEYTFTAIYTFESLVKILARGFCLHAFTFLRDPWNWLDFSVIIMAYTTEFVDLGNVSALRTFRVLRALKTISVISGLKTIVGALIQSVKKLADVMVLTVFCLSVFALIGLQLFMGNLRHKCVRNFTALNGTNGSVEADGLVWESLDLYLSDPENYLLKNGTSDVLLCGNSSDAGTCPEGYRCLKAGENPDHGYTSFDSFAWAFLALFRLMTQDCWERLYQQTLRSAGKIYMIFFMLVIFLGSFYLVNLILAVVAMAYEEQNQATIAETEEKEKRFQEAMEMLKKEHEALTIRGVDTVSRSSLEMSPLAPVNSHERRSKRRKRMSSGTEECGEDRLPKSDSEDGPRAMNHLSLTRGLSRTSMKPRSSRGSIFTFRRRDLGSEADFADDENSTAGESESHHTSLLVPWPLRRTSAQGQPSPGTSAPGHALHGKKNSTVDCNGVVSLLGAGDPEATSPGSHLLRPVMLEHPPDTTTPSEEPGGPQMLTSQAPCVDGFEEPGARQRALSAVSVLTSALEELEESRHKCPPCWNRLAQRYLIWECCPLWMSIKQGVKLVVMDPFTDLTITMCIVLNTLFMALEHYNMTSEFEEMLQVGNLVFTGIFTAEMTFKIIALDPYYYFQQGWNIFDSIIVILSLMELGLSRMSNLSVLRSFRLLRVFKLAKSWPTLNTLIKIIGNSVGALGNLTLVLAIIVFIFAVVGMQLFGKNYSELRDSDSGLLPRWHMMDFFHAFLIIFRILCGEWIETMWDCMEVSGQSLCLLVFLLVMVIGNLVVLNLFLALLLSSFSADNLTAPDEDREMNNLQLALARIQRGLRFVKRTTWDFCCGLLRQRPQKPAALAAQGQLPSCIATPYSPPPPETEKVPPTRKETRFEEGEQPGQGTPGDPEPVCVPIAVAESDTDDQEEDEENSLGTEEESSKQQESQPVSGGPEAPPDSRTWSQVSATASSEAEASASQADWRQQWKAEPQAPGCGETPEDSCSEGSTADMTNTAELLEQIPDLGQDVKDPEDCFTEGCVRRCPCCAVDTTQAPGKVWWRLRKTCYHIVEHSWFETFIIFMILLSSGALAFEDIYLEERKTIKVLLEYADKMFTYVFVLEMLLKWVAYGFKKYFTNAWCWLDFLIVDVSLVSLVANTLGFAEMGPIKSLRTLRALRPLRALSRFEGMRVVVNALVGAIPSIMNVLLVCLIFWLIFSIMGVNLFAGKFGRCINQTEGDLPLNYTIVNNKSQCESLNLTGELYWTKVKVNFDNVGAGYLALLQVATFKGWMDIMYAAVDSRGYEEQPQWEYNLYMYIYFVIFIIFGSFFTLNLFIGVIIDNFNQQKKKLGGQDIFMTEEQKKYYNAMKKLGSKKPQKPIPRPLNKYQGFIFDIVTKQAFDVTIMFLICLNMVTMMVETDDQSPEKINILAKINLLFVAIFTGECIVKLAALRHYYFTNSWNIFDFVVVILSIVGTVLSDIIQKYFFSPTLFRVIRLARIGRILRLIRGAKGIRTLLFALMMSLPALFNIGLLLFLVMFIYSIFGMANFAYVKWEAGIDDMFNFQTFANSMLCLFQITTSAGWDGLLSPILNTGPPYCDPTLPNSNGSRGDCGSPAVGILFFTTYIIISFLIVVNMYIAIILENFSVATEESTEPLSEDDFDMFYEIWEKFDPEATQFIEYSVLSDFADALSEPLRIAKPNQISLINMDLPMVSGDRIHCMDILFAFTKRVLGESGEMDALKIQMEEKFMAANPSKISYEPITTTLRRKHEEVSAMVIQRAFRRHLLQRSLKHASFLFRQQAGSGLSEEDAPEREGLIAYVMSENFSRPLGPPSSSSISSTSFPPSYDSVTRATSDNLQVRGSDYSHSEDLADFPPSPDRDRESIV
Chain of Sodium channel protein type 9 subunit alpha (Q15858 whole entry): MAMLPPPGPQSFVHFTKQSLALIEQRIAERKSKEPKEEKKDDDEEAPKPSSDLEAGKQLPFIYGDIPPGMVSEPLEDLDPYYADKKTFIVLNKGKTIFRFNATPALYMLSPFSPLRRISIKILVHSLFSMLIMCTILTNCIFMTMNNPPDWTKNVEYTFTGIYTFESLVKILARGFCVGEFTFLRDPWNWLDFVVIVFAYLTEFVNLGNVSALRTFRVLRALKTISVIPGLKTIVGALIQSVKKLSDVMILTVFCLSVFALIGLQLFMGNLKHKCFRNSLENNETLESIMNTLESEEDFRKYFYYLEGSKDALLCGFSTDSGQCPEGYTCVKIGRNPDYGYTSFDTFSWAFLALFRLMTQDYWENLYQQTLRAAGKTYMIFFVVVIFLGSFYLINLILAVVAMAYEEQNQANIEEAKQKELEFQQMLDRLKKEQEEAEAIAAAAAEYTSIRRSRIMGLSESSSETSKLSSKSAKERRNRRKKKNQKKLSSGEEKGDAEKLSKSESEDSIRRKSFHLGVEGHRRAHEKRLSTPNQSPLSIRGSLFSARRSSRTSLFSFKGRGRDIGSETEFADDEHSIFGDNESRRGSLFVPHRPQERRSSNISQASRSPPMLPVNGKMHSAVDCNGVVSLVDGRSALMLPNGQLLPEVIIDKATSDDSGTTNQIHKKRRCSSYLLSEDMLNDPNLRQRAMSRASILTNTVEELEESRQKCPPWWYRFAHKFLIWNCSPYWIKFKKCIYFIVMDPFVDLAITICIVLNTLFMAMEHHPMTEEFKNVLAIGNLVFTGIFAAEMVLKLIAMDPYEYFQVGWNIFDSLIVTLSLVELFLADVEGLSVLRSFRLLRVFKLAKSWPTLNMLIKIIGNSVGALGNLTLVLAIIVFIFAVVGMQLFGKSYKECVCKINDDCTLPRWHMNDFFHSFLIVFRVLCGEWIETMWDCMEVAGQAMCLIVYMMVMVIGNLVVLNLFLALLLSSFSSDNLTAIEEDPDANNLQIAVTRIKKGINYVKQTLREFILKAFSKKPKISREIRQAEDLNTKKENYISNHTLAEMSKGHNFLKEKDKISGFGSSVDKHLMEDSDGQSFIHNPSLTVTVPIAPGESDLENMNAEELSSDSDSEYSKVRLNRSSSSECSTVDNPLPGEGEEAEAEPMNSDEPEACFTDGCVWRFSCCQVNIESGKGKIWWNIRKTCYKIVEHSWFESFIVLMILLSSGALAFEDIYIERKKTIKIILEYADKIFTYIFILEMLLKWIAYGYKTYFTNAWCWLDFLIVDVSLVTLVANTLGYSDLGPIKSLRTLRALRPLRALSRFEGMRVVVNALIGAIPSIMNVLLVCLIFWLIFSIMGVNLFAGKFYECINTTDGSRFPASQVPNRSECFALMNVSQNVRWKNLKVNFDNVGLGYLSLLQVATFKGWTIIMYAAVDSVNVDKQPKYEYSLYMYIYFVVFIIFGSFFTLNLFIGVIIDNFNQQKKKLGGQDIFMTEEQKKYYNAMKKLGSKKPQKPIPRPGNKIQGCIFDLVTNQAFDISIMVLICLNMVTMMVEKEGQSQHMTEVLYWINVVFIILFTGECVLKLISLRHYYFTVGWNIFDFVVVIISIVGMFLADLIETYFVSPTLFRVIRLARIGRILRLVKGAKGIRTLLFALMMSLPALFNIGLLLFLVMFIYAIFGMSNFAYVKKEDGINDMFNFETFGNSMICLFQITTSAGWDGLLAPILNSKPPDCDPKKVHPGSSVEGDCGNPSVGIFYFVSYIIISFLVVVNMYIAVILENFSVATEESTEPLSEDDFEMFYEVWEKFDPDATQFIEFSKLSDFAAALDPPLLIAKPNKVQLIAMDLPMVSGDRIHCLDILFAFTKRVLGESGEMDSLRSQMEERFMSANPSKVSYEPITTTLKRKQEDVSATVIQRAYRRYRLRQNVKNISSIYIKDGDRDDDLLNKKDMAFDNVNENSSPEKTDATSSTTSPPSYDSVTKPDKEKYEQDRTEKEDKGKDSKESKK

`CC[C@H](C)[C@@H]1NC(=O)[C@@H]2CSSC[C@@H]3NC(=O)[C@H](C(C)C)NC(=O)[C@H](CC(C)C)NC(=O)[C@H](CC(N)=O)NC(=O)[C@@H]4CCCN4C(=O)[C@H](CCCNC(=N)N)NC(=O)[C@H](CSSC[C@H](NC(=O)[C@@H](N)CC(=O)O)C(=O)N[C@@H](CC(C)C)C(=O)NCC(=O)N[C@@H](Cc4ccccc4)C(=O)N[C@@H](CCSC)C(=O)N[C@@H](CCCNC(=N)N)C(=O)N[C@@H](CCCCN)C(=O)N2)NC(=O)[C@H](CSSC[C@@H](C(=O)N[C@@H](CCCCN)C(=O)N[C@@H](Cc2ccc(O)cc2)C(=O)N[C@H](C(=O)N[C@@H](Cc2ccccc2)C(N)=O)C(C)C)NC(=O)[C@H](Cc2c[nH]c4ccccc24)NC(=O)[C@H](CCCCN)NC(=O)[C@H](Cc2cnc[nH]2)NC(=O)[C@H](CCC(=O)O)NC(=O)[C@H](CCCNC(=N)N)NC(=O)[C@H](CO)NC3=O)NC(=O)[C@H](CCCCN)NC(=O)[C@H](CC(=O)O)NC(=O)[C@H](CC(N)=O)NC(=O)[C@H](CC(=O)O)NC(=O)[C@@H]2CCCN2C1=O` (H-DCLGFMRKCIPDNDKCCRPNLVCSREHKWCKYVF-NH2; disulfide 2-17, 9-23, 16-30): the figures for the IC50 in test [1] and in test [2] were above 5 µM and 0.69 µM, respectively.

On to `CC[C@H](C)[C@@H]1NC(=O)[C@@H]2CSSC[C@@H]3NC(=O)[C@H](C(C)C)NC(=O)[C@H](CC(C)C)NC(=O)[C@H](CC(N)=O)NC(=O)[C@@H]4CCCN4C(=O)[C@H](CCCNC(=N)N)NC(=O)[C@H](CSSC[C@H](NC(=O)[C@@H](N)CC(=O)O)C(=O)N[C@@H](CC(C)C)C(=O)NCC(=O)N[C@@H](Cc4ccccc4)C(=O)N[C@@H](CCSC)C(=O)N[C@@H](CCCNC(=N)N)C(=O)N[C@@H](CCCCN)C(=O)N2)NC(=O)[C@H](CSSC[C@@H](C(=O)N[C@@H](CCCCN)C(=O)N[C@@H](Cc2ccc(O)cc2)C(=O)N[C@H](C(=O)N[C@@H](Cc2ccccc2)C(N)=O)C(C)C)NC(=O)[C@H](Cc2c[nH]c4ccccc24)NC(=O)[C@H](CCCCN)NC(=O)[C@H](Cc2cnc[nH]2)NC(=O)[C@H]([C@@H](C)O)NC(=O)[C@H](CCCNC(=N)N)NC(=O)[C@H](CO)NC3=O)NC(=O)[C@H](CCCNC(=N)N)NC(=O)[C@H](CC(=O)O)NC(=O)[C@H](CC(N)=O)NC(=O)[C@H](CC(=O)O)NC(=O)[C@@H]2CCCN2C1=O` (H-DCLGFMRKCIPDNDRCCRPNLVCSRTHKWCKYVF-NH2; disulfide 2-17, 9-23, 16-30), for which the figures for the IC50 in test [1] and in test [2] were above 5 µM and 0.22 µM, respectively.

Turning to `CC[C@H](C)[C@@H]1NC(=O)[C@@H]2CSSC[C@@H]3NC(=O)[C@H](C(C)C)NC(=O)[C@H](CC(C)C)NC(=O)[C@H](CC(N)=O)NC(=O)[C@@H]4CCCN4C(=O)[C@H](CCCNC(=N)N)NC(=O)[C@H](CSSC[C@H](NC(=O)[C@@H](N)CC(=O)O)C(=O)N[C@@H](CC(C)C)C(=O)NCC(=O)N[C@@H](Cc4ccccc4)C(=O)N[C@@H](CCSC)C(=O)N[C@@H](CCCNC(=N)N)C(=O)N[C@@H](CCCCN)C(=O)N2)NC(=O)[C@H](CSSC[C@@H](C(=O)N[C@@H](CCCCN)C(=O)N[C@@H](Cc2ccc(O)cc2)C(=O)N[C@H](C(=O)N[C@@H](Cc2ccccc2)C(N)=O)C(C)C)NC(=O)[C@H](Cc2c[nH]c4ccccc24)NC(=O)[C@H](CCCCN)NC(=O)[C@H](Cc2cnc[nH]2)NC(=O)[C@H]([C@@H](C)O)NC(=O)[C@H](CCCNC(=N)N)NC(=O)[C@H](CO)NC3=O)NC(=O)[C@H](CCCCN)NC(=O)[C@H](CC(=O)O)NC(=O)[C@H](CC(N)=O)NC(=O)[C@H](Cc2c[nH]c3ccccc23)NC(=O)[C@@H]2CCCN2C1=O` (H-DCLGFMRKCIPWNDKCCRPNLVCSRTHKWCKYVF-NH2; disulfide 2-17, 9-23, 16-30), the IC50 in test [1] is above 5 µM; in test [2], 0.06 µM.

For `CC[C@H](C)[C@@H]1NC(=O)[C@@H]2CSSC[C@@H]3NC(=O)[C@H](C(C)C)NC(=O)[C@H](CC(C)C)NC(=O)[C@H](CC(N)=O)NC(=O)[C@@H]4CCCN4C(=O)[C@H](CCCNC(=N)N)NC(=O)[C@H](CSSC[C@H](NC(=O)[C@@H](N)CC(=O)O)C(=O)N[C@@H](CC(C)C)C(=O)NCC(=O)N[C@@H](Cc4ccccc4)C(=O)N[C@@H](CCSC)C(=O)N[C@@H](CCCNC(=N)N)C(=O)N[C@@H](CCCCN)C(=O)N2)NC(=O)[C@H](CSSC[C@@H](C(=O)N[C@@H](CCCCN)C(=O)N[C@@H](Cc2ccc(O)cc2)C(=O)N[C@H](C(=O)N[C@@H](CCCNC(=N)N)C(N)=O)C(C)C)NC(=O)[C@H](Cc2c[nH]c4ccccc24)NC(=O)[C@H](CCCCN)NC(=O)[C@H](Cc2cnc[nH]2)NC(=O)[C@H]([C@@H](C)O)NC(=O)[C@H](CCCNC(=N)N)NC(=O)[C@H](CO)NC3=O)NC(=O)[C@H](CCCCN)NC(=O)[C@H](CC(=O)O)NC(=O)[C@H](CC(N)=O)NC(=O)[C@H](CC(=O)O)NC(=O)[C@@H]2CCCN2C1=O` (H-DCLGFMRKCIPDNDKCCRPNLVCSRTHKWCKYVR-NH2; disulfide 2-17, 9-23, 16-30), the IC50 in test [1] was above 5 µM; in test [2], 2.35 µM.

For the molecule `CC[C@H](C)[C@@H]1NC(=O)[C@@H]2CSSC[C@@H]3NC(=O)[C@H](C(C)C)NC(=O)[C@H](CC(C)C)NC(=O)[C@H](CC(N)=O)NC(=O)[C@@H]4CCCN4C(=O)[C@H](CCCNC(=N)N)NC(=O)[C@H](CSSC[C@H](NC(=O)[C@H](CC(=O)O)NC(=O)[C@@H](N)CCCCN)C(=O)N[C@@H](CC(C)C)C(=O)NCC(=O)N[C@@H](Cc4ccccc4)C(=O)N[C@@H](CCSC)C(=O)N[C@@H](CCCNC(=N)N)C(=O)N[C@@H](CCCCN)C(=O)N2)NC(=O)[C@H](CSSC[C@@H](C(=O)N[C@@H](CCCCN)C(=O)N[C@@H](Cc2ccc(O)cc2)C(=O)N[C@H](C(=O)N[C@@H](Cc2ccccc2)C(N)=O)C(C)C)NC(=O)[C@H](Cc2c[nH]c4ccccc24)NC(=O)[C@H](CCCCN)NC(=O)[C@H](Cc2cnc[nH]2)NC(=O)[C@H]([C@@H](C)O)NC(=O)[C@H](CCCNC(=N)N)NC(=O)[C@H](CO)NC3=O)NC(=O)[C@H](CCCCN)NC(=O)[C@H](CC(=O)O)NC(=O)[C@H](CC(N)=O)NC(=O)[C@H](CC(=O)O)NC(=O)[C@@H]2CCCN2C1=O`, the IC50 in test [1] was above 5 µM; in test [2], 0.12 µM.

Regarding `CC[C@H](C)[C@@H]1NC(=O)[C@@H]2CSSC[C@@H]3NC(=O)[C@H](C(C)C)NC(=O)[C@H](Cc4cccc5ccccc45)NC(=O)[C@H](CC(N)=O)NC(=O)[C@@H]4CCCN4C(=O)[C@H](CCCNC(=N)N)NC(=O)[C@H](CSSC[C@H](NC(=O)[C@@H](N)CC(=O)O)C(=O)N[C@@H](CC(C)C)C(=O)NCC(=O)N[C@@H](Cc4ccccc4)C(=O)N[C@@H](CCSC)C(=O)N[C@@H](CCCNC(=N)N)C(=O)N[C@@H](CCCCN)C(=O)N2)NC(=O)[C@H](CSSC[C@@H](C(=O)N[C@@H](CCCCN)C(=O)N[C@@H](Cc2ccc(O)cc2)C(=O)N[C@H](C(=O)N[C@@H](Cc2ccccc2)C(N)=O)C(C)C)NC(=O)[C@H](Cc2c[nH]c4ccccc24)NC(=O)[C@H](CCCCN)NC(=O)[C@H](Cc2c[nH]cn2)NC(=O)[C@H]([C@@H](C)O)NC(=O)[C@H](CCCNC(=N)N)NC(=O)[C@H](CO)NC3=O)NC(=O)[C@H](CCCCN)NC(=O)[C@H](CC(=O)O)NC(=O)[C@H](CC(N)=O)NC(=O)[C@H](CC(=O)O)NC(=O)[C@@H]2CCCN2C1=O` (H-DCLGFMRKCIPDNDKCCRPN[1Nal]VCSRTHKWCKYVF-NH2; disulfide 2-17, 9-23, 16-30), the IC50 in test [1] was above 5 µM; in test [2] it was 0.09 µM.
